The source of these data is ChEMBL document CHEMBL4400528, “Discovery and Optimization of Selective and in Vivo Active Inhibitors of the Lysophosphatidylserine Lipase α/β-Hydrolase Domain-Containing 12 (ABHD12)” (J Med Chem, 2019).

Each structure is given as a SMILES string.

Common to all, as to format: cell membranes
The target in assay [1] is T1, Lysophosphatidylserine lipase ABHD12 (Mus musculus, UniProt Q99LR1).
T1 sequence (Q99LR1 whole entry): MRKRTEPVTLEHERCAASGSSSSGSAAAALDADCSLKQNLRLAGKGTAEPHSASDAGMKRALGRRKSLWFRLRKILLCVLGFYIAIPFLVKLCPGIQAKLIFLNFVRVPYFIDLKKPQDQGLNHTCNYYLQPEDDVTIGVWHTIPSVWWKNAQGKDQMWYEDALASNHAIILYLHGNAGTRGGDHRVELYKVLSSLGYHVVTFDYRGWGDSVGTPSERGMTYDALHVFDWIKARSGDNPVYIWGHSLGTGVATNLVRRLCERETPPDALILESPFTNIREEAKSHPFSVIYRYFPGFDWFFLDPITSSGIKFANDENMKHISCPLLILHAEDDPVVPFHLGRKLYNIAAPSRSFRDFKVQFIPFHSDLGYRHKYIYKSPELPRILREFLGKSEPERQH
Kind of assay: Inhibition of JJH350 binding to ABHD12 in mouse brain membrane proteome incubated for 20 mins by CuAAC fluorescence dependent gel-based competitive ABPP assay. The essentials:
(§1)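 Brain membrane fraction (1 mg/mL; DPBS homogenate, 16,000 x g pellet) treated with inhibitor for 20 min at room temperature. JJH350 (2 μM) added for 45 min at 37 °C, then CuAAC with rhodamine-PEG3-azide, CuSO4, TBTA and TCEP for 1 h at room temperature. Run on 10% SDS-PAGE and read by in-gel fluorescence. ABHD12 band normalized to control-treated sample (100%); IC50 from log dose-response fit.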

Assay [2] addresses T2, Lysophosphatidylserine lipase ABHD12 (Mus musculus) (UniProt Q99LR1).
T2 sequence (whole entry): T1 sequence (Q99LR1 whole entry)
Put plainly: Inhibition of JJH350 binding to ABHD12 in mouse brain membrane proteome at 10 uM after 20 mins by CuAAC based fluorescence scanning assay relative to control. The method, boiled down:
as §1

For assay [3], the target named is T2, Lysophosphatidylserine lipase ABHD12 (Mus musculus). Put plainly: Inhibition of JJH350 binding to ABHD12 in mouse brain membrane proteome at 2 uM after 20 mins by CuAAC based fluorescence scanning assay relative to control. The essentials:
as §1

The term IC50 denotes the concentration at which inhibition is half-maximal. In assay [1], `FC(F)(F)Oc1cccc(Oc2ccnc(N3CCC(NC(=S)Nc4cccnc4)CC3)c2Cl)c1` came in with an IC50 of 89 nM.

For the compound `Cc1c(Oc2ccc(OC(F)(F)F)cc2)ccnc1N1CCC(NC(=S)Nc2cccnc2)CC1`, the IC50 in assay [1] was determined as 26 nM. In turn, `S=C(Nc1cccnc1)NC1CCN(c2cc(Cl)ccn2)CC1` returned an IC50 in assay [1] of 2100 nM. Broadly, the inhibition is how much of the control response was suppressed. High values mean strong suppression, low ones little suppression. Turning to `COc1ccc(NC(=S)NC2CCN(c3ncc(C(F)(F)F)cc3Cl)CC2)cn1`, the inhibition in assay [2] is 1%; in assay [3] it was 0%. `S=C(Nc1cccnc1)NC1CCN(c2cc(OCc3ccccc3)ccn2)CC1`: the half-inhibitory concentration (IC50) in assay [1] was 2800 nM. As to `FC(F)(F)c1ccnc(N2CCC(NC(=S)Nc3cccnc3)CC2)c1Cl`, in assay [1], the IC50 stood at 300 nM. For the compound `N#Cc1c(Oc2ccc(OC(F)(F)F)cc2)ccnc1N1CCC(NC(=S)Nc2cccnc2)CC1`, in assay [1], the IC50 is 180 nM. For the compound `FC(F)(F)c1cnc(NCCCCCCNC(=S)Nc2cccnc2)c(Cl)c1`, the inhibition in assay [2] came out at 70%; in assay [3] it was 22%.

In the case of `FC(F)(F)c1cnc(N2CCC(NC(=S)N3CCCc4ccccc43)CC2)c(Cl)c1`, the inhibition in assay [2] and in assay [3] was 0% each time. Take `FC(F)(F)c1cccc(N2CCC(NC(=S)Nc3cccnc3)CC2)n1`: the IC50 in assay [1] is 630 nM. Regarding `O=C(Nc1cccnc1)NC1CCN(c2ncc(C(F)(F)F)cc2Cl)CC1`, the inhibition in assay [2] amounted to 29%; in assay [3], 1%. As for `FC(F)(F)c1cc(Cl)nc(N2CCC(NC(=S)Nc3cccnc3)CC2)c1`, in assay [1], the IC50 was found to be 540 nM. With `COc1ccc(Oc2ccnc(N3CCC(NC(=S)Nc4cccnc4)CC3)c2)cc1`, in assay [1], the IC50 was found to be 2900 nM. This IC50 is about 5.4-fold higher than that of the compound before. Regarding `FC(F)(F)Oc1ccc(Oc2ccnc(N3CCCC(NC(=S)Nc4cccnc4)C3)c2Cl)c(Cl)c1` (stereo unspecified), the IC50 in assay [1] was determined as 90000 nM. As for `FC(F)(F)c1cnc(N2C3CCC2CC(NC(=S)Nc2cccnc2)C3)c(Cl)c1` (stereo unspecified), the values for the inhibition in assay [2] and in assay [3] were 63% and 19%, respectively. On to `FC(F)(F)c1cnc(N2CCC(NC(=S)Nc3cnc4ccccc4c3)CC2)c(Cl)c1`, for which the inhibition in assay [2] is 2%; in assay [3] it was 0%.

In the case of `S=C(Nc1cccnc1)NC1CCN(c2cc(OC3CCCCC3)ccn2)CC1`, in assay [1], the half-maximal inhibitory concentration (IC50) is 3400 nM.

Take `FC(F)(F)c1cnc(NCCCNC(=S)Nc2cccnc2)c(Cl)c1`: the inhibition in assay [2] and in assay [3] was 0% in each case.

The compound `FC(F)(F)Oc1ccccc1Oc1ccnc(N2CCC(NC(=S)Nc3cccnc3)CC2)c1Cl` came in with an IC50 in assay [1] of 96 nM.

Turning to `Fc1ccc(Oc2ccnc(N3CCC(NC(=S)Nc4cccnc4)CC3)c2)cc1`, the half-inhibitory concentration (IC50) in assay [1] was 1400 nM. For `S=C(Nc1cccnc1)NC1CCN(c2cc(Oc3ccccc3)ccn2)CC1`, in assay [1], the IC50 turned out to be 1900 nM. In assay [1], `FC(F)(F)c1cccnc1N1CCC(NC(=S)Nc2cccnc2)CC1` yielded a 50% inhibitory concentration (IC50) above 5000 nM. `FC(F)(F)c1ccc(N2CCC(NC(=S)Nc3cccnc3)CC2)nc1`: the IC50 in assay [1] turned out to be 1900 nM.

Compound `FC(F)(F)Oc1ccc(Oc2ccnc(N3CCC(NC(=S)Nc4cccnc4)CC3)c2C(F)(F)F)cc1` registered an IC50 in assay [1] of 2800 nM. The IC50 values of the last two compounds are within 1.5-fold of each other. The same measure, in the same setting: as for `Cc1cnc(N2CCC(NC(=S)Nc3cccnc3)CC2)c(Cl)c1`, the figure is 3100 nM. Consider `FC(F)(F)Oc1ccc(Oc2ccnc(N3CCC(NC(=S)Nc4cccnc4)CC3)c2Cl)cc1Cl`, for which the IC50 in assay [1] stood at 33 nM. Consider `FC(F)(F)Oc1ccc(Oc2ccnc(N3CCC(NC(=S)Nc4cccnc4)CC3)c2Cl)cc1`, for which the IC50 in assay [1] was found to be 25 nM. This IC50 and that of the compound before are within 1.5-fold of each other.

Take `FC(F)(F)c1cc(N2CCC(NC(=S)Nc3cccnc3)CC2)ncc1Cl`: the IC50 in assay [1] turned out to be 1400 nM. Compared with the last compound, the IC50 is about 56-fold higher.

`FC(F)(F)c1ccnc(N2CCC(NC(=S)Nc3cccnc3)CC2)c1` displayed an IC50 in assay [1] of 640 nM. In assay [1], `FC(F)(F)Oc1ccc(Oc2ccnc(N3CCC[C@@H](NC(=S)Nc4cccnc4)C3)c2Cl)c(Cl)c1` came in with an IC50 of 100000 nM. The same measure, in the same setting: to `COc1ccnc(N2CCC(NC(=S)Nc3cccnc3)CC2)c1` belongs above 5000 nM; to `S=C(Nc1cccnc1)NC1CCN(c2cc(OCC3CC3)ccn2)CC1`, 4700 nM; to `FC(F)(F)Oc1ccc(Oc2ccnc(N3CCC(NC(=S)Nc4cccnc4)CC3)c2)cc1`, 410 nM. For `S=C(Nc1cccnc1)NC1CCN(c2ncccc2Cl)CC1`, in assay [1], the IC50 was above 5000 nM.
